The structures appear in SMILES notation. pIC50: −log10 of the molar value. In brackets after ≈: the same amount, converted by molar mass.

Results on 25 compounds are retold here after ChEMBL document CHEMBL3352048, “Development of 2-(4-oxoquinazolin-3(4H)-yl)acetamide derivatives as novel enoyl-acyl carrier protein reductase (InhA) inhibitors for the treatment of tuberculosis” (Eur J Med Chem, 2014).

The test system of series [1] is Mycobacterium tuberculosis. As to the kind of experiment: Antimycobacterial activity against Mycobacterium tuberculosis H37Rv ATCC 27294 after 28 days by two-fold serial dilution assay. The series is classed as functional. The following applies: H37Rv ATCC 27294, 672 h. The method in brief:
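Agar dilution test against M. tuberculosis H37Rv (ATCC27294). Drug concentrations ran from 50 µg/mL to 0.78 µg/mL, tested in duplicate. MIC was taken as the minimum concentration inhibiting growth.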

Series [2] has as its target T1, Enoyl-[acyl-carrier-protein] reductase [NADH] (Mycobacterium tuberculosis, UniProt P9WGR1).
T1 sequence (P9WGR1 whole entry): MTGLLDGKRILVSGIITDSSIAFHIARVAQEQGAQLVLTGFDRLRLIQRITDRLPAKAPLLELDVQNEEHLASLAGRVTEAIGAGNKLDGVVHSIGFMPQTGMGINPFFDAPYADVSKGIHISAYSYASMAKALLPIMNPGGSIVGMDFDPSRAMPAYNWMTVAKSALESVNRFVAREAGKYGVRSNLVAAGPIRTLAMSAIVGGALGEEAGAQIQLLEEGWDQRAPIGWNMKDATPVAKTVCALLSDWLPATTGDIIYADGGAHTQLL
Briefly: Inhibition of Mycobacterium tuberculosis recombinant InhA expressed in Escherichia coli BL21 (DE3) using 2-trans-decenoyl substrate by spectrophotometry. The method in brief:
(§1)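 Recombinant M. tuberculosis InhA was expressed in E. coli and purified. Inhibition was screened as percent inhibition at 10 µM. IC50 values came from dose-response curves of log concentration versus % inhibition.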

The nature of series [3]: Cytotoxicity against mouse RAW264.7 cells at 50 uM after 72 hrs by MTT assay. The series is classed as cell-based. Particulars: read-out: INH. The procedure, abridged:
(§2)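 RAW 264.7 mouse leukemic monocyte macrophages were exposed to compound for 72 h, tested at concentrations up to 100 µM. Viability was read as MTT conversion to formazan (CellTiter 96 non-radioactive proliferation assay). Results are reported as percentage inhibition.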

Series [4] deals with T2, Enoyl-[acyl-carrier-protein] reductase [NADH] (Mycobacterium tuberculosis) (UniProt P9WGR1).
T2 sequence (whole entry): T1 sequence (P9WGR1 whole entry)
As to the kind of experiment: Inhibition of Mycobacterium tuberculosis recombinant InhA expressed in Escherichia coli BL21 (DE3) using 2-trans-decenoyl substrate at 10 uM by spectrophotometry. The method in brief:
as §1

For series [5], the system named is Mycobacterium tuberculosis. As to the kind of experiment: Antimycobacterial activity against Mycobacterium tuberculosis H37Rv ATCC 27294 after 28 days by two-fold serial dilution assay in presence of […] piperine efflux pump inhibitor. Type of series: functional. Particulars: H37Rv ATCC 27294, 672 h.
Series [6] can be described thus: Cytotoxicity against mouse RAW264.7 cells at 100 uM after 72 hrs by MTT assay. The following applies: read-out: INH. The series is classed as cell-based. The procedure, abridged: as §2

The MIC is the lowest concentration that inhibits growth of the organism. In series [1], `NNC(=O)c1ccncc1` [ISONIAZID] came in with an MIC of 0.72 µM (≈ 0.0987 µg/mL).

Usually pIC50 stands for −log10 of the IC50, conventionally taken in molar units. The inhibition is the drop in the measured response relative to a control, in per cent. Take `O=C(Cn1cnc2ccccc2c1=O)NCc1nc2ccc([N+](=O)[O-])cc2s1`: the pIC50 in series [2] is 5.29. The cytotoxicity at 72 h, 50 µM in series [3] is 13.1%. The inhibition in series [4] stood at 72.2%. Moreover, the MIC turned out to be 1.02 µM in series [5] and 4.09 µM (≈ 1.62 µg/mL) in series [1]. The cytotoxicity at 72 h, 100 µM in series [6] came out at 50.5%.

For `O=C(Cn1cnc2ccccc2c1=O)Nc1nccs1`, the inhibition in series [4] stood at 31%.

With `Cc1nc2ccccc2c(=O)n1CC(=O)NCc1nc2ccc([N+](=O)[O-])cc2s1`, the pIC50 in series [2] was 5.21. The cytotoxicity at 72 h, 50 µM in series [3] came to 34%. Further, in series [4], the inhibition is 64%. Further, the minimum inhibitory concentration (MIC) in series [1] is more than 63.2 µM. Further, the cytotoxicity at 72 h, 100 µM in series [6] is 37.4%.

Turning to `O=C(Cn1cnc2ccccc2c1=O)NCc1cccs1`, the cytotoxicity at 72 h, 50 µM in series [3] was 4.38%. Also, in series [4], the inhibition was 33.7%. Besides, the MIC worked out at 1.3 µM in series [5] and 5.21 µM (≈ 1.56 µg/mL) in series [1]. The cytotoxicity at 72 h, 100 µM in series [6] came to 41.4%.

For the compound `Cc1nc2ccccc2c(=O)n1CC(=O)Nc1ccccc1`, in series [2], the pIC50 is 5.05. For the same compound, in series [3], the cytotoxicity at 72 h, 50 µM stood at 11.2%. Besides, the inhibition in series [4] stood at 60.1%. Further, the MIC in series [5] was found to be 5.31 µM; in series [1], 10.7 µM (≈ 3.12 µg/mL). Also, the cytotoxicity at 72 h, 100 µM in series [6] came to 29.7%.

With `O=C(Cn1cnc2ccc(Cl)cc2c1=O)NCc1nc2ccc([N+](=O)[O-])cc2s1`, the cytotoxicity at 72 h, 50 µM in series [3] stood at 15.8%. Also, the inhibition in series [4] worked out at 45.6%. Also, the MIC turned out to be 30.1 µM in series [5] and 30.1 µM (≈ 12.9 µg/mL) in series [1]. In series [6], the cytotoxicity at 72 h, 100 µM was determined as 62.8%.

On to `Cc1nc2ccccc2c(=O)n1CC(=O)NCc1cccs1`, for which the pIC50 in series [2] is 5.22. Moreover, the cytotoxicity at 72 h, 50 µM in series [3] was 35.6%. Further, in series [4], the inhibition worked out at 68.2%. Besides, the MIC in series [5] stood at 4.97 µM; in series [1] it was 9.97 µM (≈ 3.12 µg/mL). Besides, the cytotoxicity at 72 h, 100 µM in series [6] was found to be 38.6%.

With `O=C(Cn1cnc2ccccc2c1=O)Nc1cc(Cl)ccc1Cl`, the inhibition in series [4] is 16.3%.

`Cc1nc2ccc(Cl)cc2c(=O)n1CC(=O)NCc1ccco1`: the pIC50 in series [2] is 5.34. Further, the cytotoxicity at 72 h, 50 µM in series [3] was determined as 3.36%. Also, in series [4], the inhibition was found to be 78.1%. Further, the MIC in series [5] turned out to be 1.17 µM; in series [1], 4.7 µM (≈ 1.56 µg/mL). Moreover, the cytotoxicity at 72 h, 100 µM in series [6] stood at 5.37%.

As to `O=C(Cn1cnc2ccccc2c1=O)Nc1ccccc1`, the cytotoxicity at 72 h, 50 µM in series [3] came out at 21.2%. The inhibition in series [4] is 52.1%. Also, the MIC in series [5] was found to be 5.58 µM; in series [1], 11.2 µM (≈ 3.12 µg/mL). Also, the cytotoxicity at 72 h, 100 µM in series [6] came to 31.1%.

Take `Cc1cccc(NC(=O)Cn2cnc3ccccc3c2=O)c1`: the inhibition in series [4] was found to be 14.5%.

With `O=C(Cn1cnc2ccc(Cl)cc2c1=O)Nc1cc(C(F)(F)F)ccc1Cl`, the pIC50 in series [2] is 5.34. Also, the cytotoxicity at 72 h, 50 µM in series [3] was determined as 48.9%. Besides, the inhibition in series [4] was 80.1%. Besides, the minimum inhibitory concentration (MIC) in series [5] came to 1.87 µM; in series [1] it was 3.74 µM (≈ 1.56 µg/mL). The cytotoxicity at 72 h, 100 µM in series [6] is 53.6%.

On to `O=C(Cn1cnc2ccc(Cl)cc2c1=O)NCc1ccco1`, for which, in series [2], the pIC50 was 5.51. Also, the cytotoxicity at 72 h, 50 µM in series [3] stood at 30.7%. Besides, in series [4], the inhibition stood at 82.4%. The MIC in series [5] was determined as 4.91 µM; in series [1], 4.91 µM (≈ 1.56 µg/mL). The cytotoxicity at 72 h, 100 µM in series [6] amounted to 42.5%.

Take `O=C(Cn1cnc2ccccc2c1=O)NCc1ccco1`: in series [3], the cytotoxicity at 72 h, 50 µM was 1.96%. For the same compound, the inhibition in series [4] came to 46.1%. Besides, the MIC amounted to 2.75 µM in series [5] and 5.5 µM (≈ 1.56 µg/mL) in series [1]. Further, the cytotoxicity at 72 h, 100 µM in series [6] turned out to be 13.7%.

On to `Cc1nc2ccc(Cl)cc2c(=O)n1CC(=O)Nc1ccccc1`, for which the pIC50 in series [2] was 5.51. Also, the cytotoxicity at 72 h, 50 µM in series [3] stood at 19.9%. Moreover, the inhibition in series [4] was determined as 88.1%. The MIC in series [5] turned out to be 2.38 µM; in series [1] it was 4.76 µM (≈ 1.56 µg/mL). For the same compound, the cytotoxicity at 72 h, 100 µM in series [6] was determined as 28.7%.

`CO[C@H]1/C=C/O[C@@]2(C)Oc3c(C)c(O)c4c(O)c(c(/C=N/N5CCN(C)CC5)c(O)c4c3C2=O)NC(=O)/C(C)=C\C=C\[C@H](C)[C@H](O)[C@@H](C)[C@@H](O)[C@@H](C)[C@H](OC(C)=O)[C@@H]1C` [RIFAMPIN]: the MIC in series [1] is 0.15 µM (≈ 0.123 µg/mL).

Compound `CC[C@@H](CO)NCCN[C@@H](CC)CO` [ETHAMBUTOL] showed an MIC in series [1] of 7.64 µM (≈ 1.56 µg/mL).

On to `Cc1nc2ccc(Cl)cc2c(=O)n1CC(=O)NCc1nc2ccc([N+](=O)[O-])cc2s1`, for which the cytotoxicity at 72 h, 50 µM in series [3] is 28.4%. For the same compound, the inhibition in series [4] was determined as 54.1%. In series [1], the minimum inhibitory concentration (MIC) was determined as 58.2 µM (≈ 25.8 µg/mL). In series [6], the cytotoxicity at 72 h, 100 µM turned out to be 33.7%.

The compound `CC1COc2c(N3CCN(C)CC3)c(F)cc3c(=O)c(C(=O)O)cn1c23` (stereo not drawn) [OFLOXACIN] returned an MIC in series [1] of 2.16 µM (≈ 0.781 µg/mL).

Turning to `Cc1nc2ccccc2c(=O)n1CC(=O)NCc1ccco1`, the pIC50 in series [2] is 5.16. For the same compound, the cytotoxicity at 72 h, 50 µM in series [3] was 25.5%. In series [4], the inhibition came to 70.1%. The figures for the MIC in series [5] and in series [1] were 42 µM and 84.1 µM (≈ 25 µg/mL), respectively. The cytotoxicity at 72 h, 100 µM in series [6] was 41.5%.

As to `O=C(Cn1cnc2ccccc2c1=O)Nc1cc(C(F)(F)F)ccc1Cl`, the pIC50 in series [2] is 5.09. Moreover, in series [3], the cytotoxicity at 72 h, 50 µM turned out to be 10.1%. For the same compound, the inhibition in series [4] is 58.1%. Besides, the minimum inhibitory concentration (MIC) in series [5] came to 2.04 µM; in series [1], 8.18 µM (≈ 3.12 µg/mL). For the same compound, the cytotoxicity at 72 h, 100 µM in series [6] was found to be 35.6%.

Take `O=C(Cn1cnc2ccc(Cl)cc2c1=O)NCc1cccs1`: the pIC50 in series [2] is 5.15. The cytotoxicity at 72 h, 50 µM in series [3] came out at 32.4%. Further, the inhibition in series [4] turned out to be 68.9%. Further, the MIC in series [5] was 2.33 µM; in series [1] it was 9.36 µM (≈ 3.12 µg/mL). Further, the cytotoxicity at 72 h, 100 µM in series [6] came to 45.2%.

Regarding `O=C(Cn1cnc2ccc(Cl)cc2c1=O)Nc1ccccc1`, the pIC50 in series [2] was 5.11. The cytotoxicity at 72 h, 50 µM in series [3] amounted to 3.51%. In addition, the inhibition in series [4] was determined as 58.3%. For the same compound, the MIC is 1.24 µM in series [5] and 4.97 µM (≈ 1.56 µg/mL) in series [1]. Moreover, the cytotoxicity at 72 h, 100 µM in series [6] is 53%.

As to `Cc1nc2ccc(Cl)cc2c(=O)n1CC(=O)NCc1cccs1`, the pIC50 in series [2] is 5.17. Besides, the cytotoxicity at 72 h, 50 µM in series [3] worked out at 47.5%. For the same compound, in series [4], the inhibition amounted to 70.2%. The MIC was 4.48 µM in series [5] and 18 µM (≈ 6.25 µg/mL) in series [1]. Also, in series [6], the cytotoxicity at 72 h, 100 µM was found to be 51.7%.
